These results are taken from ChEMBL document CHEMBL2150946, “Rationally designed cyclic analogues of luteinizing hormone-releasing hormone: enhanced enzymatic stability and biological properties” (Eur J Med Chem, 2012).

As a reminder, the pIC50 is −log10 of the IC50, conventionally taken in molar units. Low values mean a large IC50, high ones a small IC50. A word on the Cmax: it is the highest concentration seen after dosing. The Tmax is the time from dosing to the highest level. As usually defined, the half-life is the time in which the quantity being followed falls by half. Read a low half-life as fast loss. As usually defined, the AUC is the area under the concentration-time curve, a measure of exposure. Low readings indicate less exposure, high ones more exposure.

The nature of data set [1]: (§1) Displacement of [125I]-Tyr6, His5 from human LHRH1 receptor expressed in HEK 293 cells after 16 to 19 hrs by gamma counter. It counts as cell-based. The settings on record: hek293. A digest of the protocol:
(§2)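 Competition binding on membranes from HEK 293 cells stably expressing human LHRH-I receptor, in HEPES buffer with CaCl2, MgCl2 and 0.5% BSA, pH 7.4. Radioligand was 120,000–240,000 cpm [125I-Tyr6,His5]LHRH with rising peptide concentrations, 16–19 h at 4 °C. Samples were filtered on PEI-soaked GF/C and gamma counted. Data were fitted to a one-site model by nonlinear regression; 3–4 experiments.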

In another data set the test system is HEK293. Described as §1. It counts as cell-based. A digest of the protocol: as §2
The nature of data set [2]: Metabolic stability in mouse renal epithelial cell membranes assessed as compound remaining at 10 nM measured at 30 mins. The settings on record: for remaining at 0.5 h, 0.01 µM: renal epithelial cell membranes, read-out: Stability. It counts as ADME, cell-based. A digest of the protocol:
(§3)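 Mouse kidney membranes (100,000 × g pellet) in 20 mM phosphate/100 mM NaCl, pH 7.4, at 4 mg/ml protein, incubated with 10 nM peptide at 37 °C with shaking. Sampling at 0, 30, 60 and 120 min was stopped with acetonitrile. LC-MS/MS (MRM) peak areas are expressed relative to t = 0 (100%).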

The nature of data set [3]: Metabolic stability in mouse renal epithelial cell membranes assessed as compound remaining at 10 nM measured at 120 mins. It counts as ADME, cell-based. The settings on record: read-out: Stability. A digest of the protocol:
as §3

The next data set deals with Plasma. Put plainly: Metabolic stability in overnight fasted C57BL/6N mouse plasma at 1 mg/kg, ip. Also on record: dose 1 mg/kg, route intraperitoneal. As to conditions: in vivo. It counts as ADME, organism-based. A digest of the protocol:
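Plasma peptide stability in vivo: fasted male C57BL/6 mice received 1 mg kg-1 i.p. in saline. Cardiac-puncture plasma was collected at 1, 2, 4 and 6 h (n = 5). Peptide was measured by LC-MS/MS after protein precipitation.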

The nature of data set [4]: Cmax in overnight fasted C57BL/6N mouse at 1 mg/kg, ip. It counts as ADME, organism-based. Also on record: dose 1 mg/kg, route intraperitoneal. The settings on record: in vivo. A digest of the protocol: (§4)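 Male C57BL/6 mice, fasted 12 h overnight, given 1 mg kg-1 i.p. in saline. Blood was taken by cardiac puncture under isoflurane at 1, 2, 4 and 6 h post-dose (n = 5). Plasma was deproteinized and peptide was quantified by LC-MS/MS (MRM) against an internal standard using nine-point calibration curves. Parameters were derived from the plasma concentration–time data.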

Data set [5] is described as follows: Tmax in overnight fasted C57BL/6N mouse at 1 mg/kg, ip. It counts as ADME, organism-based. Further details: dose 1 mg/kg, route intraperitoneal. As to conditions: in vivo. A digest of the protocol:
as §4

The nature of data set [6]: Half life in overnight fasted C57BL/6N mouse at 1 mg/kg, ip. It counts as ADME, organism-based. Further details: dose 1 mg/kg, route intraperitoneal. The settings on record: in vivo. A digest of the protocol: as §4
Data set [7] can be described thus: AUC in overnight fasted C57BL/6N mouse at 1 mg/kg, ip. As to conditions: plasma. It counts as ADME, organism-based. Further details: dose 1 mg/kg, route intraperitoneal. A digest of the protocol:
as §4

Data set [8] is described as follows: Drug excretion in overnight fasted C57BL/6N mouse assessed as elimination rate constant at 1 mg/kg, ip. It counts as ADME, organism-based. Further details: dose 1 mg/kg, route intraperitoneal. As to conditions: in vivo, read-out: Drug excretion (converted). A digest of the protocol:
as §4

A short description of data set [9]: Metabolic stability in overnight fasted C57BL/6N mouse plasma assessed as compound remaining at 50 ng/mL, ip. It counts as ADME, cell-free. As to conditions: read-out: Stability. A digest of the protocol: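 Recovery of spiked peptide from mouse plasma at 5 and 50 ng/mL. Plasma was extracted by protein precipitation and analysed by LC-MS/MS with an internal standard.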

Data set [10] deals with Mus musculus. The experiment in a line: Agonist activity at LHRH1 receptor in C57BL/6N mouse assessed as testosterone AUC (1 to 6 hrs) at 1 mg/kg, ip. It counts as functional. The settings on record: route intraperitoneal. A digest of the protocol: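 Male C57BL/6N mice were dosed 1 mg kg-1 i.p. with saline vehicle controls (n = 5). Cardiac-puncture plasma was taken at 1, 2, 4 and 6 h. Testosterone was quantified by LC-MS/MS with a dexamethasone internal standard, calibrated 0.05–100 ng mL-1. AUC was computed over 1–6 h; mean ± SD.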

In data set [11] the test system is Mus musculus. Put plainly: Agonist activity at LHRH1 receptor in C57BL/6N mouse assessed as release of testosterone in plasma at 100 ug/kg, ip. It counts as functional, organism-based. A digest of the protocol:
(§5)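 Male C57BL/6N mice were pretreated i.p. with saline. After 15 min, peptide was given i.p. at 1 or 100 µg kg-1 (n = 5). Plasma testosterone was measured by LC-MS/MS with a dexamethasone internal standard.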

Data set [12] concerns Mus musculus. Put plainly: Agonist activity at LHRH1 receptor in C57BL/6N mouse assessed as release of testosterone in plasma at 100 ug/kg, ip in presence of cetrorelix. It counts as functional, organism-based. A digest of the protocol: (§6)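 Male C57BL/6N mice first received cetrorelix 1 mg kg-1 i.p. After 15 min, peptide was given i.p. at 1 or 100 µg kg-1 (n = 5). Plasma testosterone was quantified by LC-MS/MS with a dexamethasone internal standard.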

Data set [13] is described as follows: Analytical recovery in overnight fasted C57BL/6N mouse plasma assessed as compound recovered at 5 ng/mL, ip.
The test system of data set [14] is Mus musculus. The experiment in a line: Agonist activity at LHRH1 receptor in C57BL/6N mouse assessed as release of testosterone in plasma at 1 ug/kg, ip. It counts as functional, organism-based. A digest of the protocol: as §5
Data set [15] has as its system Mus musculus. The experiment in a line: Agonist activity at LHRH1 receptor in C57BL/6N mouse assessed as release of testosterone in plasma at 1 ug/kg, ip in presence of cetrorelix. It counts as functional, organism-based. A digest of the protocol: as §6

Structures are written as SMILES. The source made the active and inactive calls. The rule behind the calls is not given here.

Regarding `CC(C)C[C@@H]1NC(=O)[C@@H](CC(C)C)NC(=O)[C@H](Cc2ccc(O)cc2)NC(=O)[C@H](CO)NC(=O)[C@H](Cc2c[nH]c3ccccc23)NC(=O)[C@H](Cc2cnc[nH]2)NC(=O)[C@@H]2CCCN2C(=O)C[C@H](C)NC(=O)[C@@H]2CCCN2C(=O)[C@H](CCCNC(=N)N)NC1=O`, in data set [1], the pIC50 was 6.17. Further, the inhibition entry in the data set on HEK293 was “Dose-dependent effect”. Besides, the remaining at 0.5 h, 0.01 µM in data set [2] stood at 100%. For the same compound, the remaining at 2 h, 0.01 µM in data set [3] was 100%. In addition, the Stability result in the data set with Plasma was “Stable”. Further, the Cmax in [4] was 834 ng/mL. Moreover, the Tmax in data set [5] was 60 min. Also, the half-life in [6] is 30 min. In addition, in data set [7], the AUC is 808 ng·h/mL. For the same compound, in data set [8], the k el was 0.000278 s⁻¹. Also, the remaining at 50 ng/mL in data set [9] is > 90%. In addition, the Activity with Mus musculus [10] is 61.1 ng·h/mL. Further, in the data set on Mus musculus [11], the result was Active. For the same compound, in the data set with Mus musculus [12], the outcome was inactive. Besides, the recovered at 5 ng/mL in data set [13] is > 90%.

In turn, `COc1ccc(C[C@@H]2NC(=O)[C@H](CO)NC(=O)[C@H](Cc3c[nH]c4ccccc34)NC(=O)[C@H](Cc3cnc[nH]3)NC(=O)[C@@H]3CCCN3C(=O)CC(C)NC(=O)[C@@H]3CCN3C(=O)[C@H](CCCNC(=N)N)NC(=O)[C@H](CC(C)C)NC(=O)[C@@H](CC(C)C)NC2=O)cc1` (some centres not stated) yielded a pIC50 in data set [1] of 5.82. In the data set on HEK293, the inhibition result was “Dose-dependent effect”. In addition, the remaining at 0.5 h, 0.01 µM in [2] was determined as 90%.

`CC(C)C[C@@H]1NC(=O)[C@@H](CC(C)C)NC(=O)[C@H](Cc2ccc(O)cc2)NC(=O)[C@H](CO)NC(=O)[C@H](Cc2c[nH]c3ccccc23)NC(=O)[C@H](Cc2cnc[nH]2)NC(=O)[C@@H]2CCCN2C(=O)CCCCCNC(=O)C[C@H](C)NC(=O)[C@@H]2CCCN2C(=O)[C@H](CCCNC(=N)N)NC1=O`: the pIC50 in [1] came to 5.31. For the same compound, the inhibition result with HEK293 is “Dose-dependent effect”. Also, in [2], the remaining at 0.5 h, 0.01 µM stood at 72%.

`CCNC(=O)[C@@H]1CCCN1C(=O)[C@H](CCCNC(=N)N)NC(=O)[C@H](CC(C)C)NC(=O)[C@@H](CC(C)C)NC(=O)[C@H](Cc1ccc(O)cc1)NC(=O)[C@H](CO)NC(=O)[C@H](Cc1c[nH]c2ccccc12)NC(=O)[C@H](Cc1c[nH]cn1)NC(=O)[C@@H]1CCC(=O)N1` [LEUPROLIDE] returned a pIC50 in data set [1] of 9.12. The inhibition entry in the data set with HEK293 is “Dose-dependent effect”. For the same compound, in data set [2], the remaining at 0.5 h, 0.01 µM is 3%. Further, in the data set with Plasma, the Stability entry is on record as “Stable”. In data set [4], the peak level (Cmax) was 190 ng/mL. The compound also had a half-life in data set [6] of 42 min. The AUC in data set [7] came to 138 ng·h/mL. In data set [8], the k el was 0.000278 s⁻¹. The remaining at 50 ng/mL in data set [9] is > 90%. For the same compound, the Activity with Mus musculus [10] came to 244.1 ng·h/mL. Besides, in the data set with Mus musculus [14], the result was Active. Moreover, the result with Mus musculus [15] was inactive. Moreover, in data set [13], the recovered at 5 ng/mL was > 90%.

As to `COc1ccc(C[C@@H]2NC(=O)[C@H](CO)NC(=O)[C@H](Cc3c[nH]c4ccccc34)NC(=O)[C@H](Cc3cnc[nH]3)NC(=O)[C@@H]3CCCN3C(=O)CNC(=O)[C@@H]3CCN3C(=O)[C@H](CCCNC(=N)N)NC(=O)[C@H](CC(C)C)NC(=O)[C@@H](Cc3c[nH]c4ccccc34)NC2=O)cc1`, in [1], the pIC50 came to 5.58. The inhibition result in the data set on HEK293 is “Dose-dependent effect”. In data set [2], the remaining at 0.5 h, 0.01 µM is 68%.

As to `CC(C)C[C@H](NC(=O)CNC(=O)[C@H](Cc1ccc(O)cc1)NC(=O)[C@H](CO)NC(=O)[C@H](Cc1c[nH]c2ccccc12)NC(=O)[C@H](Cc1cnc[nH]1)NC(=O)[C@@H]1CCC(=O)N1)C(=O)N[C@@H](CCCNC(=N)N)C(=O)N1CCC[C@H]1C(=O)NCC(N)=O` [GONADORELIN], in the data set on HEK293, the inhibition result is “Dose-dependent effect”. Further, in [2] (epithelial cell, 0.5 h, 0.01 µM), the Stability entry was “Unstable”.

In the case of `COc1ccc(C[C@@H]2NC(=O)[C@H](CO)NC(=O)[C@H](Cc3c[nH]c4ccccc34)NC(=O)[C@H](Cc3cnc[nH]3)NC(=O)[C@@H]3CCCN3C(=O)CCCCCNC(=O)C[C@H](C)NC(=O)[C@@H]3CCCN3C(=O)[C@H](CCCNC(=N)N)NC(=O)[C@H](CC(C)C)NC(=O)[C@@H](CC(C)C)NC2=O)cc1`, in [1], the pIC50 stood at 5.54. The inhibition result with HEK293 is “Dose-dependent effect”. The remaining at 0.5 h, 0.01 µM in data set [2] was 90%.
